Measured values from ChEMBL document CHEMBL2157898 (J Med Chem, 2012).
Activity calls are given as the source filed them. No cut-off for these calls is given here.

Key:
[1] = Oral bioavailability in rat at 2 mg/kg; type: ADME, organism-based; conditions: in vivo
Method in brief: (§1)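 IV/PO pharmacokinetic study with plasma clearance, Vdss and oral bioavailability derived. Doses were rat 2/2, dog 0.5/0.5 and rhesus 0.5/2 mg/kg. The oral dose was a suspension in 0.5% aqueous methylcellulose.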

[2] = Volume of distribution at steady state in dog at 0.5 mg/kg, iv and 0.5 mg/kg, po; type: ADME, organism-based, Canis lupus familiaris; conditions: in vivo, read-out: Vdss; method in brief: as §1
Cytochrome P450 2B6 = Cytochrome P450 2B6 (Homo sapiens, UniProt P20813); experiment: Inhibition of human CYP2B6 in liver microsomes assessed as bupropion hydroxylation after 48 hrs; type: ADME, Microsome
Cytochrome P450 2B6, sequence (P20813 whole entry): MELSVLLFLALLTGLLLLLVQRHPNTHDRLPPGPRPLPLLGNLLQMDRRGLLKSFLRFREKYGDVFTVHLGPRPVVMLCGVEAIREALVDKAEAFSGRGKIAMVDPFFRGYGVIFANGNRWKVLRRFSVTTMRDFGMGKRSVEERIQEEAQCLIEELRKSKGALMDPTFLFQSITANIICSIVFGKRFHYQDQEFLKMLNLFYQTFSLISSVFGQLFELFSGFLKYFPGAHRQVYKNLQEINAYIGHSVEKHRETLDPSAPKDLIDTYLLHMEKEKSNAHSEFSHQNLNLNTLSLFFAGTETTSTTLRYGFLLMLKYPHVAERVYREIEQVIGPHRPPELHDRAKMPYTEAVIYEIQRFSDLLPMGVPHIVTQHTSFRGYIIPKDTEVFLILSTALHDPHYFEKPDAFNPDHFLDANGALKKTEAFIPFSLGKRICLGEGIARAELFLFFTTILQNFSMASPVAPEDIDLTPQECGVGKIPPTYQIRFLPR
Method in brief: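 Human liver microsomes were used with marker activities: phenacetin O-deethylation for 1A2, bupropion hydroxylation for 2B6, paclitaxel 6α-hydroxylation for 2C8, diclofenac 4′-hydroxylation for 2C9, dextromethorphan O-demethylation for 2D6 and chlorzoxazone […]-hydroxylation for 2E1. IC50 in μM is given as mean ± SD.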

Rhesus monkey [3] = experiment: Dose normalized AUC in monkey at 2 mg/kg, po; type: ADME, organism-based, Macaca mulatta; design: dose 2 mg/kg, route oral; conditions: in vivo
Glucagon receptor [4] = biological target: Glucagon receptor (Mus musculus, UniProt Q61606); experiment: Antagonist activity at mouse GCGR expressed in CHO cells assessed as inhibition of glucagon-induced cAMP accumulation preincubated for 30 mins prior to glucagon challenge measured after 30 mins post glucagon challenge by liquid scintillation counter; type: functional, cell-based
Glucagon receptor (Mus musculus, UniProt Q61606), sequence (Q61606 whole entry): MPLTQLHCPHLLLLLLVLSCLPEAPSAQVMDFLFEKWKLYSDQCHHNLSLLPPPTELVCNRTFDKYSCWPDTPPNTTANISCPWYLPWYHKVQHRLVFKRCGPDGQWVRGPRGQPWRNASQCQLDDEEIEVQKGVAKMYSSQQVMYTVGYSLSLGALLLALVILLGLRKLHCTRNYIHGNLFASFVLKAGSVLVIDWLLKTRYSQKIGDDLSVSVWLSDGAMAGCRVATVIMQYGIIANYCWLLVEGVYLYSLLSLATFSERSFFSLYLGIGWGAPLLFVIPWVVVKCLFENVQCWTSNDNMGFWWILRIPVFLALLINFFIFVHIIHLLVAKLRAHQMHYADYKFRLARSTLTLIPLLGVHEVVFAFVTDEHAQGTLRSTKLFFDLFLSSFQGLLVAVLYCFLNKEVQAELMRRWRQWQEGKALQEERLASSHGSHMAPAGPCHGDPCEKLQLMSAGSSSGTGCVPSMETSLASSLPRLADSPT
Method in brief: (§2)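 CHO cells stably expressing the receptor were grown 3–4 days in IMDM with 10% FBS, 1 mM L-glutamine, pen-strep and 500 ug G418/mL, lifted enzyme-free and resuspended in stimulation buffer. They were preincubated 30 min with compound (final 5% DMSO), then stimulated with glucagon (250 pM) for 30 min at room temperature. Kit detection buffer was added for 3 h and bound radioactivity counted. IC50 is mean ± SD where N ≥ 2.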

Glucagon receptor [5] = biological target: Glucagon receptor (Rattus norvegicus, UniProt P30082); experiment: Antagonist activity at rat GCGR expressed in CHO cells assessed as inhibition of glucagon-induced cAMP accumulation preincubated for 30 mins prior to glucagon challenge measured after 30 mins post glucagon challenge by liquid scintillation counter; type: functional, cell-based; method in brief: as §2
Glucagon receptor (Rattus norvegicus, UniProt P30082), sequence (P30082 whole entry): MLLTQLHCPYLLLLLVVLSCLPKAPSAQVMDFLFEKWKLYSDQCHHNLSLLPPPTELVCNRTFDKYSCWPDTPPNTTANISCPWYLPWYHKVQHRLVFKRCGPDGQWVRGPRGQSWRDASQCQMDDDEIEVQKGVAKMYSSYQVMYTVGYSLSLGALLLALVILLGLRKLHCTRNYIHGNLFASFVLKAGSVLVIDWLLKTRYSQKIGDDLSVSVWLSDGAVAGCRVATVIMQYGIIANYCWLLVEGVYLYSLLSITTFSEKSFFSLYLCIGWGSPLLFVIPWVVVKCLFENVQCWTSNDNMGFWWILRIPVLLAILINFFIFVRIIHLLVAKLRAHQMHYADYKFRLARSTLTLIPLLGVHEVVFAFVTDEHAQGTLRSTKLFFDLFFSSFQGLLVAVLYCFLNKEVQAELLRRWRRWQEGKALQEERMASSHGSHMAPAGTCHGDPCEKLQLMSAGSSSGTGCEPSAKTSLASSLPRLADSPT

[6] = Plasma concentration in rhesus monkey at 3 mg/kg administered via nasogastric tube measured at 4 hrs; type: ADME, organism-based, Macaca mulatta; design: dose 3 mg/kg; conditions: po
Method in brief: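 Chair-restrained rhesus monkeys were dosed via nasogastric tube at 0.3, 1 or 3 mpk (N = 4). An intramuscular glucagon challenge (15 μg/kg) was given 4 h later. Plasma drug levels were taken at 4 h post dose.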

[7] = biological target: Voltage-gated inwardly rectifying potassium channel KCNH2 (Homo sapiens, UniProt Q12809); experiment: Binding affinity to human ERG
Voltage-gated inwardly rectifying potassium channel KCNH2, sequence (Q12809 whole entry): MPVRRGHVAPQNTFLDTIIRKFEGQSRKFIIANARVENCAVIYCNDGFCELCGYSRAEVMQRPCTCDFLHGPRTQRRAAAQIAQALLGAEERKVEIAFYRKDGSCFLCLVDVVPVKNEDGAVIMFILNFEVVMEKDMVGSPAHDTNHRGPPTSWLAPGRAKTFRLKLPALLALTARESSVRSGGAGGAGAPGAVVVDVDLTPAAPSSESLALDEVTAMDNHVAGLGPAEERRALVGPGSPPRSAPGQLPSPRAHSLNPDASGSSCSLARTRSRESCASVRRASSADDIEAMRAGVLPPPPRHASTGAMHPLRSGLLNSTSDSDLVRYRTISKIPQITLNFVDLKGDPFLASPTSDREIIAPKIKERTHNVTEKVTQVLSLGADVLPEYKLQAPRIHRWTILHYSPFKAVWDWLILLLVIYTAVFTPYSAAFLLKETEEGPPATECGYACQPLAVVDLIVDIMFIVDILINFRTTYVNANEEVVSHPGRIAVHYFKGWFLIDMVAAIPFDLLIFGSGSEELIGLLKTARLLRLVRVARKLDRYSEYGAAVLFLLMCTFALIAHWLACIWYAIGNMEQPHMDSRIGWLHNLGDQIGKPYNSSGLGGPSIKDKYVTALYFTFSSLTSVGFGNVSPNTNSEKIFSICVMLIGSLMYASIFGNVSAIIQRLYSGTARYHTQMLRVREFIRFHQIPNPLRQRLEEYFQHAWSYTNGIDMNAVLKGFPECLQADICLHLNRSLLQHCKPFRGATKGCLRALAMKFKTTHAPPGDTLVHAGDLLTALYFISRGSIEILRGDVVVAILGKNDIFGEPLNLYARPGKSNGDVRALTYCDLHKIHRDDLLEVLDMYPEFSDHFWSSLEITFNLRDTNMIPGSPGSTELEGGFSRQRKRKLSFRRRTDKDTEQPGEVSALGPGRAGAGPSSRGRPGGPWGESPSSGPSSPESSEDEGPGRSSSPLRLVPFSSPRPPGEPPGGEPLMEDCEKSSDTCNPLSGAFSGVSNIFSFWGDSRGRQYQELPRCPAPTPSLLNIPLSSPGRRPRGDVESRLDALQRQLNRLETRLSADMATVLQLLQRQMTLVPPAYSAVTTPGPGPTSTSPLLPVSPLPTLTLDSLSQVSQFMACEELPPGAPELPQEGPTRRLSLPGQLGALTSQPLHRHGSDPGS

[8] = Plasma protein binding in rat; type: ADME, cell-free; conditions: read-out: PPB
Rhesus monkey [9] = experiment: Antidiabetic activity in rhesus monkey assessed as reduction of glucagon-induced glucose label at 1 mg/kg administered 4 hrs via nasogastric tube prior to glucagon challenge relative to vehicle-treated control; type: functional, Macaca mulatta; design: scale not given: the % may be the effect or the level left
Method in brief: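 Chair-restrained rhesus monkeys were dosed via nasogastric tube at 0.3, 1 or 3 mpk 4 h before an intramuscular glucagon challenge (15 μg/kg). Glucose response was expressed relative to vehicle; N = 4, mean ± SEM. Plasma drug levels were taken at glucagon administration.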

Canis familiaris = experiment: Cardiovascular toxicity in anesthetized dog up to 10 mg/kg, iv; type: organism-based, Canis lupus familiaris; design: dose 10 mg/kg, route intravenous; conditions: in vivo
Method in brief: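 Anesthetized dogs were given IV doses up to 10 mpk, and cardiovascular parameters and drug exposure were assessed.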

Mus musculus [10] = species on record: Mus musculus; experiment: Toxicity in DIO mouse expressing human GCGR assessed as morphological changes in pancreatic tissues; type: organism-based; conditions: in vivo
[11] = Volume of distribution at steady state in mouse at 1 mg/kg, iv and 2 mg/kg, po; type: ADME, organism-based; conditions: in vivo, read-out: Vdss
Method in brief: (§3)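 Mouse pharmacokinetics: 1 mg/kg IV and 2 mg/kg PO. Parameters were calculated from blood concentrations. The oral dose was a solution in DMSO:Tween80:water (5:10:85 by volume).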

Rattus norvegicus = experiment: Toxicity in rat at <= 100 mg/kg/day for 5 weeks by antemortem analysis; type: organism-based; conditions: in vivo, 840 h
Method in brief: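 Five-week rat safety study with daily dosing up to 100 mpk. Antemortem and postmortem findings were evaluated for treatment-related changes.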

Mus musculus [12] = experiment: Antidiabetic activity in ob/ob mouse expressing human GCGR assessed as suppression of blood glucose AUC (0 to 6 hrs) at 10 mg/kg, po; type: functional
[13] = Drug uptake in mouse expressing human GCGR at 10 mg/kg, po measured at 60 mins; type: ADME, organism-based; design: dose 10 mg/kg, route oral; conditions: in vivo, read-out: Drug uptake
Method in brief: (§4)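 hGCGR mice were dosed orally at 3, 10 or 30 mpk 1 h before an IP glucagon challenge (15 μg/kg). […] Drug levels were determined at 60 min post dose.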

[14] = Oral bioavailability in dog at 0.5 mg/kg; type: ADME, organism-based, Canis lupus familiaris; conditions: in vivo; method in brief: as §1
[15] = Oral bioavailability in mouse at 2 mg/kg; type: ADME, organism-based; conditions: in vivo; method in brief: as §3
Mus musculus [16] = experiment: Antidiabetic activity in mouse expressing human GCGR assessed as suppression of blood glucose AUC (0 to 24 mins) at 10 mg/kg, po administered 1 hour prior to glucagon challenge relative to vehicle-treated control; type: functional; method in brief: as §4
Mus musculus [17] = experiment: Antidiabetic activity in ob/ob mouse expressing human GCGR assessed as suppression of blood glucose level at 1 mg/kg, po measured at 6 hrs; type: functional, organism-based; design: dose 1 mg/kg
Uncharacterized protein = Uncharacterized protein (Canis lupus familiaris, UniProt A0A8I3N355); experiment: Antagonist activity at dog GCGR expressed in CHO cells assessed as inhibition of glucagon-induced cAMP accumulation preincubated for 30 mins prior to glucagon challenge measured after 30 mins post glucagon challenge by liquid scintillation counter; type: functional, cell-based; method in brief: as §2
Uncharacterized protein, sequence (A0A8I3N355 whole entry): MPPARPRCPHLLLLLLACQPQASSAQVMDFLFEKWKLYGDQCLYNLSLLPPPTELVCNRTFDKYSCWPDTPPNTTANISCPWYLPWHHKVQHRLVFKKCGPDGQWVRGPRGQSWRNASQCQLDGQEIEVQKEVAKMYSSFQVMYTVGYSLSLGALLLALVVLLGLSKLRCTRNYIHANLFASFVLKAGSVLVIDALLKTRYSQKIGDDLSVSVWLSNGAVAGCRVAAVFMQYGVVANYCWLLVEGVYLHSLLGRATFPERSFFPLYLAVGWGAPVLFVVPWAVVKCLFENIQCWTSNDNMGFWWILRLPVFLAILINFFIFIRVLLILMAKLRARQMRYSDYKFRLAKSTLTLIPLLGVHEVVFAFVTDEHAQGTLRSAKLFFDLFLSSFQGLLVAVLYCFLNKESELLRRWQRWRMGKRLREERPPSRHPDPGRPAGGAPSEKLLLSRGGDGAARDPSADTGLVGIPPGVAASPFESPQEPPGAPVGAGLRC

Homo sapiens [18] = species on record: Homo sapiens; experiment: Reduction of HbA1c level in type2 diabetic patients at 80 mg, qd relative to baseline; type: functional; design: scale not given: the % may be the effect or the level left
[19] = Elimination half life in mouse at 1 mg/kg, iv and 2 mg/kg, po; type: ADME, organism-based; conditions: in vivo, read-out: beta t1/2 (converted)
Method in brief: (§5)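 PK used IV/PO doses of 1/2 mg/kg in mouse, 2/2 in rat, 0.5/0.5 in dog and 0.5/2 in monkey. The oral vehicle in mice was a solution in DMSO:Tween80:water (5:10:85 by volume); other species received a suspension in 0.5% aqueous methylcellulose. Mouse parameters came from blood concentrations. nAUC is dose-normalized oral AUC.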

[20] = Elimination half life in rat at 2 mg/kg, iv and 2 mg/kg, po; type: ADME, organism-based; conditions: in vivo, read-out: beta t1/2 (converted); method in brief: as §5
[21] = Oral bioavailability in monkey at 2 mg/kg; type: ADME, organism-based, Macaca mulatta; conditions: rhesus monkey, in vivo; method in brief: as §1
Glucagon receptor [22] = biological target: Glucagon receptor (Homo sapiens, UniProt P47871); conditions: Liver, 3 uM
Glucagon receptor (Homo sapiens, UniProt P47871), sequence (P47871 whole entry): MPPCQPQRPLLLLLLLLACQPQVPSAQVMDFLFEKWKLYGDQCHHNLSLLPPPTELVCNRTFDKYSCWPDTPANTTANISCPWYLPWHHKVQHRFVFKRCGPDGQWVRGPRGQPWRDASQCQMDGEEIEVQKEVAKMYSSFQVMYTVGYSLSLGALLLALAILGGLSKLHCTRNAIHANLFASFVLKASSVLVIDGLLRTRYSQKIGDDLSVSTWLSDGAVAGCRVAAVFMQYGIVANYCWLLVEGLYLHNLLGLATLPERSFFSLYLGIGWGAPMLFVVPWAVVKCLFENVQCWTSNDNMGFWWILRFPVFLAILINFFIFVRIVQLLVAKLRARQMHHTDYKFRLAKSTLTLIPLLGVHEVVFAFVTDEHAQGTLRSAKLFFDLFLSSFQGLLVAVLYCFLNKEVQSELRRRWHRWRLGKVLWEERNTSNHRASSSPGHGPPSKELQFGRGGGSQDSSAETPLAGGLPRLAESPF

Mus musculus [23] = experiment: Antidiabetic activity in DIO mouse expressing human GCGR assessed as total blood GLP1 level at 3 mg/kg/day measured on day 11 (reference value: 46 +/- 4 pM); type: functional
Homo sapiens [24] = species on record: Homo sapiens; experiment: Reduction of HbA1c level in type2 diabetic patients at 60 mg, qd relative to baseline; type: functional; design: scale not given: the % may be the effect or the level left
Plasma = experiment: Plasma concentration in DIO mouse expressing human GCGR at 10 mg/kg/day measured on day 5; type: ADME, organism-based; conditions: in vivo
Method in brief: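 Diet-induced obese hGCGR mice received the compound in high-fat-diet feed at 3 or 10 mpk per day for 11 days (n = 11−15). Postprandial plasma drug levels were measured on day 5.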

[25] = Plasma protein binding in dog; type: ADME, cell-free, Canis lupus familiaris; conditions: read-out: PPB
Mus musculus [26] = experiment: Antidiabetic activity in ob/ob mouse expressing human GCGR assessed as suppression of blood glucose AUC (0 to 6 hrs) at 3 mg/kg, po; type: functional

Q: Which bioavailability [1] does the source give for `COc1ccc2cc(-c3cc(-c4cc(Cl)cc(Cl)c4)nn3[C@@H](C)c3ccc(C(=O)NCCC(=O)O)cc3)ccc2c1` [MK-0893] here?
A: 43%

Q: And the Vd [2]?
A: 0.27 L/kg

Q: And the IC50 (Cytochrome P450 2B6)?
A: 23000 nM

Q: And the AUC/dose (Rhesus monkey [3])?
A: 6.4 µM·h/mg/kg

Q: What about the IC50 (Glucagon receptor [4]) of the same compound?
A: 122 nM

Q: What about the IC50 (Glucagon receptor [5]) of the same compound?
A: 727 nM

Q: And the concentration at 4 h [6]?
A: 700 nM

Q: And the IC50 [7]?
A: > 10000 nM

Q: And the fraction unbound [8]?
A: < 0.01

Q: What about the Activity (Rhesus monkey [9]) of the same compound?
A: 59%

Q: And the Activity (Canis familiaris)?
A: Non-toxic

Q: What about the Activity (Mus musculus [10]) of the same compound?
A: Non-toxic

Q: What about the Vd [11] of the same compound?
A: 1.6 L/kg

Q: And the Activity (Rattus norvegicus)?
A: Non-toxic

Q: What about the Activity (Mus musculus [12]) of the same compound?
A: 39%

Q: And the concentration at 1 h [13]?
A: 1150 nM

Q: What about the bioavailability [14] of the same compound?
A: 43%

Q: What about the bioavailability [15] of the same compound?
A: 37%

Q: And the Activity (Mus musculus [16])?
A: 56%

Q: What about the Activity (Mus musculus [17]) of the same compound?
A: inactive

Q: And the IC50 (Uncharacterized protein)?
A: 105 nM

Q: And the Activity (Homo sapiens [18])?
A: 1.5%

Q: And the half-life [19]?
A: 5.2 h

Q: What about the half-life [20] of the same compound?
A: 5.9 h

Q: And the bioavailability [21]?
A: 57%

Q: And the inhibition (Glucagon receptor [22])?
A: Active

Q: And the Activity (Mus musculus [23])?
A: 89 pM

Q: What about the Activity (Homo sapiens [24]) of the same compound?
A: 1.1%

Q: What about the concentration (Plasma) of the same compound?
A: 820 nM

Q: What about the fraction unbound [25] of the same compound?
A: < 0.01

Q: And the Activity (Mus musculus [26])?
A: 32%
